In series [1] the test system is Mus musculus. As to the kind of experiment: Antiinflammatory activity in A/J mouse assessed as inhibition of leukocyte accumulation in bronchoalveolar space at 100 umol/kg, po administered 1 hr prior to LPS-challenge measured after 18 hrs relative to vehicle-treated control. Conditions: Lung; call rule not given here. The format is functional.
The species named for series [2] is Bos taurus. As to the kind of experiment: Inhibition of bovine PDE4 using [3H]cAMP as substrate at 10 uM. In short, it runs like this:
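Enzyme was PDE4 isolated from the media layer of bovine aorta, run in the two-step activity assay at 1 μM cAMP.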

Series [3] deals with PBMC. Nature of the series: Antiinflammatory activity in human PBMC assessed as inhibition of LPS-induced TNFalpha production at 10 uM after 24 hrs by ELISA relative to control. Format: functional. (In general: ELISA stands for enzyme-linked immunosorbent assay.)
Series [4] in a line: Inhibition of PDE6 at 10 uM.
Series [5] relates to PBMC. As to the kind of experiment: Antiinflammatory activity in human PBMC assessed as inhibition of LPS-induced TNFalpha production after 24 hrs by ELISA. The format is functional, cell-based.
The nature of series [6]: Inhibition of bovine PDE3 using [3H]cAMP as substrate. Details: species or system Bos taurus.
Series [7] is filed under the species Bos taurus. As to the kind of experiment: Inhibition of bovine PDE5 using […] as substrate at 10 uM.
Series [8] has as its system Mus musculus. As to the kind of experiment: Antiinflammatory activity in A/J mouse assessed as inhibition of LPS-induced airway resistance provoked by methacholine at 100 umol/kg, po administered 1 hr prior to LPS-challenge measured after 18 hrs relative to vehicle-treated control. Format: functional.
Series [9] concerns the target 3',5'-cyclic-AMP phosphodiesterase 4D (Homo sapiens, UniProt Q08499). As to the kind of experiment: Inhibition of human recombinant PDE4D.
The subject of series [10] is Mus musculus. Nature of the series: Antiinflammatory activity in A/J mouse lung assessed as inhibition of LPS-induced TNFalpha production at 100 umol/kg, po administered 1 hr prior to LPS-challenge measured after 18 hrs relative to vehicle-treated control. Format: functional.
For series [11], the system named is Mus musculus. As to the kind of experiment: Antiinflammatory activity in A/J mouse lung assessed as inhibition of LPS-induced IL6 production at 100 umol/kg, po administered 1 hr prior to LPS-challenge measured after 18 hrs relative to vehicle-treated control. The format is functional.
For series [12], the species on record is Bos taurus. Nature of the series: Inhibition of bovine PDE1 using [3H]cAMP as substrate at 10 uM.
Series [13] relates to Mus musculus. As to the kind of experiment: Antiinflammatory activity in A/J mouse assessed as inhibition of LPS-induced airway elastance provoked by methacholine at 100 umol/kg, po administered 1 hr prior to LPS-challenge measured after 18 hrs relative to vehicle-treated control. Format: functional.
The test system of series [14] is Mus musculus. Nature of the series: Antiinflammatory activity in A/J mouse assessed as inhibition of neutrophil accumulation in bronchoalveolar space at 100 umol/kg, po administered 1 hr prior to LPS-challenge measured after 18 hrs relative to vehicle-treated control. Format: functional. Conditions: Lung.
In series [15] the target is cGMP-dependent 3',5'-cyclic phosphodiesterase (Homo sapiens, UniProt O00408). As to the kind of experiment: Inhibition of human PDE2 using [3H]cAMP as substrate at 10 uM.
The nature of series [16]: Inhibition of bovine PDE4 using [3H]cAMP as substrate. Set-up: species or system Bos taurus.
Series [17] can be described thus: Inhibition of PDE6.
Series [18] addresses 3',5'-cyclic-AMP phosphodiesterase 4B (Homo sapiens, UniProt Q07343). Nature of the series: Inhibition of human recombinant PDE4B.
For series [19], the target named is 3',5'-cyclic-AMP phosphodiesterase 4C (Homo sapiens, UniProt Q08493). Nature of the series: Inhibition of human recombinant PDE4C.
For series [20], the target named is 3',5'-cyclic-AMP phosphodiesterase 4A (Homo sapiens, UniProt P27815). As to the kind of experiment: Inhibition of human recombinant PDE4A.
Series [21] deals with Mus musculus. As to the kind of experiment: Proemetic activity in A/J mouse assessed as reversal of xylazine/katamine-induced anesthesia at 30 to 200 umol/kg, sc administered 30 mins prior xylazine/ketamine-administration. The format is ADME, organism-based. The conditions noted are these: in vivo, 0.5 h.

Chain of cGMP-dependent 3',5'-cyclic phosphodiesterase (O00408 whole entry): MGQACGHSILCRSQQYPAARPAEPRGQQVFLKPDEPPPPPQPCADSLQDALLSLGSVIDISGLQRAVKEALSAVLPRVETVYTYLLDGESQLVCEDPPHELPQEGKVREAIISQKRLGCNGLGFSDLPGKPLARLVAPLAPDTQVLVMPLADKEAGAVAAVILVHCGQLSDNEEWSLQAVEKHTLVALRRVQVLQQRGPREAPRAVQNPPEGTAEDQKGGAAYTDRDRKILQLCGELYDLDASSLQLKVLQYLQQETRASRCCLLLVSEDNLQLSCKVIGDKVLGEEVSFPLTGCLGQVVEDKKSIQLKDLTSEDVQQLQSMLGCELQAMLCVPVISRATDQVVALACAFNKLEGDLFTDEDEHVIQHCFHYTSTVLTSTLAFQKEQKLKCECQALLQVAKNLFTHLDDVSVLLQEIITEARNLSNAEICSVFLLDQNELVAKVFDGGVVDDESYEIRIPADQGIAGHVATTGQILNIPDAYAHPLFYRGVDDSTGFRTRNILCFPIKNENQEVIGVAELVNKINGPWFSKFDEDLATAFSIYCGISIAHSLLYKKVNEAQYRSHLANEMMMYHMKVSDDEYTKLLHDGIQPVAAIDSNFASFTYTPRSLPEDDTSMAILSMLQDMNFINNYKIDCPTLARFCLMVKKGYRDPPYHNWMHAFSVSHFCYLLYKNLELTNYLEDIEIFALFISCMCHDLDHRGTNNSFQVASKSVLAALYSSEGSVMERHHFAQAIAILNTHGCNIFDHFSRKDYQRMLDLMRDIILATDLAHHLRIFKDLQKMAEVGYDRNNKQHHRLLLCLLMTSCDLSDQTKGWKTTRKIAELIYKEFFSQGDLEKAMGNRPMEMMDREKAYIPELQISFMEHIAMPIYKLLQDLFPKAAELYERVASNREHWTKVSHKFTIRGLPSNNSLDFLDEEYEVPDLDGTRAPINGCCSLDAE
Chain of 3',5'-cyclic-AMP phosphodiesterase 4D (Q08499 whole entry): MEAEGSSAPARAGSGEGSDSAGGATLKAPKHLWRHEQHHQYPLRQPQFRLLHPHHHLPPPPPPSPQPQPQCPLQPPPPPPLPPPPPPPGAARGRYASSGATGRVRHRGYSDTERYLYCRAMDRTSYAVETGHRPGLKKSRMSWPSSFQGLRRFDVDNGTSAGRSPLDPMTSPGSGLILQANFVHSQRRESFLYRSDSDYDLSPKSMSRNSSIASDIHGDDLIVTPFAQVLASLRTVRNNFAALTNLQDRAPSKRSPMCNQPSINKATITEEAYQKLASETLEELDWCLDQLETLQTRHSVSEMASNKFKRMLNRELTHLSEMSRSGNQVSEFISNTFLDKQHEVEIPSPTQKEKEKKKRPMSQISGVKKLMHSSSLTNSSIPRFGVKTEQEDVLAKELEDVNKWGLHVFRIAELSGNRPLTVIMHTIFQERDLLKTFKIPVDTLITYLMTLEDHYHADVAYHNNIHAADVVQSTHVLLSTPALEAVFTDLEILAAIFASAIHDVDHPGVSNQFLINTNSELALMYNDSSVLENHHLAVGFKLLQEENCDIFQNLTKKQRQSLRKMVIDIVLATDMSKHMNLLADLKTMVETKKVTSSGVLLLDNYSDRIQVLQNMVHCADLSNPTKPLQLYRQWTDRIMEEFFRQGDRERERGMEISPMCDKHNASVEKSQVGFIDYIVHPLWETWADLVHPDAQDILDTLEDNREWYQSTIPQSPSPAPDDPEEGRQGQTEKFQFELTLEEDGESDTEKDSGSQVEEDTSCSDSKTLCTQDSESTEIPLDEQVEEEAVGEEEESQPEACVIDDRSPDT
Chain of 3',5'-cyclic-AMP phosphodiesterase 4C (Q08493 whole entry): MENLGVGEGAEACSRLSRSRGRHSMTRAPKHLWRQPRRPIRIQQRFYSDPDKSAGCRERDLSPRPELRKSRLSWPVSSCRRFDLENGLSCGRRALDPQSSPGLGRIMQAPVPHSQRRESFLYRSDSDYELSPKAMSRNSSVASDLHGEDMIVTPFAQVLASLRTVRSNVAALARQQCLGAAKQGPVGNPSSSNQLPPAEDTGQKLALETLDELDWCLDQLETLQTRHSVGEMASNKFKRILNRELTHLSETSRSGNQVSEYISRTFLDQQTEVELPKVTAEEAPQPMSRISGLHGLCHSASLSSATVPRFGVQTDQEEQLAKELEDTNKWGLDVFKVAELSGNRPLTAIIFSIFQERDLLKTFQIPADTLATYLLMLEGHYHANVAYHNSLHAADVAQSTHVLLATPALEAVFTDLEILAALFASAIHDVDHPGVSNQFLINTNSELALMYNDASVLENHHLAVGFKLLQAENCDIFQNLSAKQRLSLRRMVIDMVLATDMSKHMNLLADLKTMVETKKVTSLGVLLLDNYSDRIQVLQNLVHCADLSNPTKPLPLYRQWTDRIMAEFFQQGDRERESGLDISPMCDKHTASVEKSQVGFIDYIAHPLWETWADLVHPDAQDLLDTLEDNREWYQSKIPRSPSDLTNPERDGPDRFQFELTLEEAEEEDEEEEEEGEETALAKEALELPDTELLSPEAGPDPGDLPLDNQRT
Chain of 3',5'-cyclic-AMP phosphodiesterase 4B (Q07343 whole entry): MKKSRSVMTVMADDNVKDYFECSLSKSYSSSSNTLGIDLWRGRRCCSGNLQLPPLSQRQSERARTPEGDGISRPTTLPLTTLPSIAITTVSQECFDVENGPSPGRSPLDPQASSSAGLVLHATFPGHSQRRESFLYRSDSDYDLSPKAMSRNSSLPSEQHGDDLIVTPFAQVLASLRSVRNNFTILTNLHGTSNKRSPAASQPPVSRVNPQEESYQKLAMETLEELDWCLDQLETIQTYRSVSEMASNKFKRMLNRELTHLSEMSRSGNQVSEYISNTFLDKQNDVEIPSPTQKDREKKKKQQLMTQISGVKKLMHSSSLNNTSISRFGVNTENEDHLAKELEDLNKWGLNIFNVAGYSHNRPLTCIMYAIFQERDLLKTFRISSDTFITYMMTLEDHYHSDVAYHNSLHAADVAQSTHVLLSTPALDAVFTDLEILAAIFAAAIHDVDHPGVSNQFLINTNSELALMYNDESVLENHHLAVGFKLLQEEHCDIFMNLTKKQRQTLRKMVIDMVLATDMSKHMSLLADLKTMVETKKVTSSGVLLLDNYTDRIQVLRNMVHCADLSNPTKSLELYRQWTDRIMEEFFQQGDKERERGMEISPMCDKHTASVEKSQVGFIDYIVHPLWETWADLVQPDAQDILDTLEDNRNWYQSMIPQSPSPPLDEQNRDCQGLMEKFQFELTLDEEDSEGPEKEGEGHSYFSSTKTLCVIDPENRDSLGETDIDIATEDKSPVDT
Chain of 3',5'-cyclic-AMP phosphodiesterase 4A (P27815 whole entry): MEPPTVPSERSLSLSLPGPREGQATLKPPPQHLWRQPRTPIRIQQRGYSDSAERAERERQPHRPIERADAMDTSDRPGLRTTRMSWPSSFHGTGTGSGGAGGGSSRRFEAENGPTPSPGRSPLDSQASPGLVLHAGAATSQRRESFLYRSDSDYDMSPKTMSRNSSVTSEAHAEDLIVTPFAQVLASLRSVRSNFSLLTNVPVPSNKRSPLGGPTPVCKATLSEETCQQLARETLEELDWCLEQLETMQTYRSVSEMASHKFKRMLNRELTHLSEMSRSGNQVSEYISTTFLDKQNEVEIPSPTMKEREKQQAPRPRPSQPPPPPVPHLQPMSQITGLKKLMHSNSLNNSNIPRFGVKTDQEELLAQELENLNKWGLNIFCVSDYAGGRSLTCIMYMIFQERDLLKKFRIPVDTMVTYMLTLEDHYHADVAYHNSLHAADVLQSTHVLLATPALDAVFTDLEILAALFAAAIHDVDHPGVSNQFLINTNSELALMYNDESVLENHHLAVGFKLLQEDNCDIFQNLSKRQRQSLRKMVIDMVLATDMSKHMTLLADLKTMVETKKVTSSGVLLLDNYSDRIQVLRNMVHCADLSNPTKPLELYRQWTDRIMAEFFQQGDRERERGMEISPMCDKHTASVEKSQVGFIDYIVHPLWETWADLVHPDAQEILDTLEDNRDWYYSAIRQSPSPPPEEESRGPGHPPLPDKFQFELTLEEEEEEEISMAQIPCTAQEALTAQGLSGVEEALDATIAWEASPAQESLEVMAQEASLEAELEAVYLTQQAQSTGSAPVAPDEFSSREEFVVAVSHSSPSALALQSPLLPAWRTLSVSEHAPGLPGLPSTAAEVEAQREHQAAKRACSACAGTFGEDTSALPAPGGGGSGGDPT

For the compound `COc1ccc(/C=N/N(C)C(=O)c2ccccc2)cc1OC`, the inhibition in vivo at 100 µmol/kg turned out to be 73% in the series on Mus musculus [1]; 58% with Mus musculus [8]; 46% in the series on Mus musculus [10]; 53% in the series on Mus musculus [11]; 51% in the series on Mus musculus [13]; 68% in the series on Mus musculus [14]. For the same compound, the inhibition in the series listed under Bos taurus [2] stood at 97.1%; in series [4], 31.2%; in the series listed under Bos taurus [7], 22.3%; in the series listed under Bos taurus [12], 6%; in series [15], 23.5%. The inhibition at 10 µM in the series on PBMC [3] turned out to be 91%. The EC50 in the series on PBMC [5] was 1750 nM. Moreover, the IC50 was 19600 nM in series [6] and 140 nM in series [9].

In the series filed under Bos taurus [2], `COc1ccc(/C=N/NC(=O)c2ccccc2)cc1OC` showed an inhibition of 13.1%.

In the series listed under Bos taurus [2], `COc1ccc(C(=O)N(C)/N=C/c2ccc(Cl)cc2)cc1OC` displayed an inhibition of 40.4%.

In the series filed under Bos taurus [2], `COc1ccc(C2=NN(C)C(=O)c3ccccc3C2)cc1OC` showed an inhibition of 76.5%. The inhibition at 10 µM in the series on PBMC [3] is 20%. In series [16], this compound showed an IC50 of 7300 nM.

`COc1ccc(C(=O)N(C)/N=C/c2ccc(O)cc2)cc1OC` gave an inhibition in the series listed under Bos taurus [2] of 27%.

In turn, `COc1ccc(C(=O)N(C)/N=C/c2ccccc2)cc1OC` yielded an inhibition in the series filed under Bos taurus [2] of 22.8%.

Turning to `COc1ccc(-c2nn(C(=O)c3ccccc3)c3ccccc23)cc1OC`, in the series listed under Bos taurus [2], the inhibition amounted to 81.2%. In addition, the half-inhibitory concentration (IC50) in series [16] worked out at 4100 nM.

Regarding `COc1ccc(C(=O)N/N=C/c2ccc(O)cc2)cc1OC`, in the series filed under Bos taurus [2], the inhibition is 1.5%.

As for `COc1ccc(/C=N/N(C)C(=O)c2ccc(Cl)cc2)cc1OC`, the inhibition in vivo at 100 µmol/kg in the series on Mus musculus [1] was 69%; with Mus musculus [8] it was 33%; in the series on Mus musculus [10], 54%; with Mus musculus [11], 59%; in the series with Mus musculus [13], 72%; in the series on Mus musculus [14], 54%. Further, the inhibition in the series listed under Bos taurus [2] turned out to be 97%; in [4], 34%; in the series listed under Bos taurus [7], 27.5%; in the series listed under Bos taurus [12], 17.7%; in series [15], 26.6%. The inhibition at 10 µM in the series on PBMC [3] is 88%. Moreover, in the series with PBMC [5], the EC50 was 1030 nM. The IC50 in [6] was 6700 nM; in series [16] it was 150 nM.

`COc1ccc(/C=N/N(C)C(=O)c2c(C)nc3ccccn23)cc1OC`: the inhibition in the series filed under Bos taurus [2] was 45.9%.

`COc1ccc(/C=N/NC(=O)c2ccc(OC)c(OC)c2)cc1` had an inhibition in the series filed under Bos taurus [2] of 6.6%.

Take `COc1ccc(/C=N/N(C)C(=O)c2ccc(OC)c(OC)c2)cc1OC`: the inhibition in vivo at 100 µmol/kg in the series on Mus musculus [1] came to 53%; in the series with Mus musculus [8], 92%; in the series with Mus musculus [10] it was 74%; in the series on Mus musculus [11], 65%; with Mus musculus [13], 79%; with Mus musculus [14], 50%. The inhibition came out at 95.8% in the series filed under Bos taurus [2], 30.9% in the series listed under Bos taurus [7], 38.7% in the series listed under Bos taurus [12] and 40.8% in series [15]. Further, in the series on PBMC [3], the inhibition at 10 µM amounted to 92%. For the same compound, the EC50 in the series with PBMC [5] worked out at 1180 nM. The IC50 in [6] was found to be 18800 nM; in series [16], 300 nM; in series [17], 17600 nM.

`COc1ccc(/C=N/NC(=O)c2ccc(OC)c(OC)c2)cc1OC`: the inhibition in the series filed under Bos taurus [2] was 10.7%.

Compound `COc1ccc(C(=O)N/N=C/c2ccc3c(c2)OCO3)cc1OC` had an inhibition in the series listed under Bos taurus [2] of 10.5%.

Compound `COc1ccc(/C=N/N(C)C(=O)c2ccc(OC)c(OC)c2)cc1` had an inhibition in the series filed under Bos taurus [2] of 45.8%.

Turning to `COc1cccc(C(=O)N(C)/N=C/c2ccc(OC)c(OC)c2)c1`, the inhibition in vivo at 100 µmol/kg worked out at 73% with Mus musculus [1]; 70% in the series on Mus musculus [8]; 75% in the series with Mus musculus [10]; 38% with Mus musculus [11]; 69% in the series on Mus musculus [13]; 77% in the series with Mus musculus [14]. Further, the inhibition in the series filed under Bos taurus [2] stood at 98.1%; in [4] it was 39.5%; in the series listed under Bos taurus [7], 29.1%; in the series filed under Bos taurus [12] it was 18.5%; in [15], 40.4%. Also, in the series with PBMC [3], the inhibition at 10 µM worked out at 81%. Further, the EC50 with PBMC [5] came out at 1270 nM. The half-maximal inhibitory concentration (IC50) is 4500 nM in series [6] and 290 nM in series [16].

The compound `COc1ccc(C(=O)N/N=C/c2ccc(OC)c(OC)c2)cc1` yielded an inhibition in the series listed under Bos taurus [2] of 9.7%.

`COc1ccc(/C=N/NC(=O)c2c(C)nc3ccccn23)cc1OC` displayed an inhibition in the series listed under Bos taurus [2] of 41.5%.

As for `COc1ccc(C(=O)N/N=C/c2ccccc2)cc1OC`, the inhibition in the series listed under Bos taurus [2] amounted to 5.8%.

Consider `Clc1ncnc2ccccc12`, for which the IC50 amounted to 231 nM in series [18], 622 nM in [9], 3690 nM in series [19] and 162 nM in [20].

With `COc1ccc(/C=N/NC(=O)c2ccc(O)cc2)cc1OC`, the inhibition in the series filed under Bos taurus [2] worked out at 13.6%.

For the compound `COc1ccc(/C=N/N(C)C(=O)c2ccc(O)cc2)cc1OC`, the inhibition in vivo at 100 µmol/kg in the series with Mus musculus [1] was found to be 65%; with Mus musculus [8] it was 36%; in the series with Mus musculus [10], 35%; with Mus musculus [11], 6%; in the series on Mus musculus [13], 61%; in the series on Mus musculus [14], 60%. The inhibition in the series filed under Bos taurus [2] was found to be 98.4%; in the series listed under Bos taurus [7], 27.9%; in the series listed under Bos taurus [12], 28.3%; in series [15], 39.3%. The inhibition at 10 µM with PBMC [3] was 83%. Besides, the EC50 with PBMC [5] came out at 520 nM. The Activity entry with Mus musculus [21] is reported as “Non-toxic”. Also, the IC50 in series [6] is 11800 nM; in series [18] it was 47 nM; in [9], 31 nM; in series [19], 206 nM; in series [20], 64 nM; in [16], 50 nM. In series [17], this compound showed an IC50 of 9100 nM.

`COc1ccc(C(=O)N(C)/N=C/c2ccc3c(c2)OCO3)cc1OC` had an inhibition in the series listed under Bos taurus [2] of 19.8%.

With `COc1ccc(/C=N/NC(=O)c2ccc3c(c2)OCO3)cc1OC`, the inhibition in the series filed under Bos taurus [2] stood at 16%.

As to `COc1ccc(/C=N/N(C)c2ncnc3ccccc23)cc1OC`, the inhibition in vivo at 100 µmol/kg was determined as 47% in the series with Mus musculus [1]; 82% with Mus musculus [8]; 70% in the series with Mus musculus [10]; 86% with Mus musculus [11]; 66% in the series with Mus musculus [13]; 49% with Mus musculus [14]. Further, in the series listed under Bos taurus [2], the inhibition stood at 98%. Besides, in the series on PBMC [5], the EC50 is 1300 nM. Also, in [16], inhibition was half-maximal at 190 nM (IC50).

In turn, `COc1ccc(C2=NNC(=O)c3ccccc3C2)cc1OC` displayed an inhibition in the series filed under Bos taurus [2] of 78.8%. In addition, the inhibition at 10 µM with PBMC [3] turned out to be 14%. Besides, the IC50 in series [16] came out at 5200 nM.

On to `COc1ccc(C(=O)N/N=C/c2c(C)nc3ccccn23)cc1OC`, for which the inhibition in the series listed under Bos taurus [2] worked out at 7.7%.

In the case of `COc1ccc(/C=N/NC(=O)c2ccc(Cl)cc2)cc1OC`, the inhibition in the series filed under Bos taurus [2] came to 7.5%.

`COc1ccc(C(=O)N/N=C/c2ccc(Cl)cc2)cc1OC` registered an inhibition in the series listed under Bos taurus [2] of 6.4%.

For orientation: inhibition in vivo means the share of the control response that was lost under treatment. A word on the inhibition: it is the change of the read-out against control, counted positive when it falls. As usually defined, the EC50 is the concentration giving half of the maximal effect. As a reminder, the IC50 is the midpoint of a concentration-inhibition curve.

Values taken from ChEMBL document CHEMBL2169806, “Design, synthesis, and pharmacological evaluation of N-acylhydrazones and novel conformationally constrained compounds as selective and potent orally active phosphodiesterase-4 inhibitors” (J Med Chem, 2012).
